Assay results reported in ChEMBL document CHEMBL1156597, “Structure-activity relationship of kahalalide F synthetic analogues” (J Med Chem, 2008).

How the values were obtained:
DU-145 = assay: Cytotoxicity against human DU145 cells after 48 hrs by SRB assay; assay type: functional, cell-based; conditions: Homo sapiens, DU-145, 48 h; for CC50: read-out: LC50 (the source's name)
In short: (§1)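 Cells grown in RPMI 1640 with 10% FBS and penicillin/streptomycin at 37 °C and 5% CO₂, trypsinized, then seeded at 5 × 10³/well. After 18 h drug-free attachment, samples in DMSO/EtOH/PBS (0.5:0.5:99) were added for 48 h continuous exposure. Cells were fixed with cold TCA (1 h, 4 °C) and stained with SRB (10 min). Tris-solubilized stain read at 490 nm. Triplicate wells, mean ± SD; GI₅₀ derived.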

LNCaP = assay: Cytotoxicity against human LNcaP cells after 48 hrs by SRB assay; assay type: functional; conditions: for CC50: read-out: LC50 (the source's name); in short: as §1
[1] = Cytotoxicity against human IGROV cells after 48 hrs by SRB assay; assay type: functional; conditions: for CC50: read-out: LC50 (the source's name); in short: as §1
[2] = Cytotoxicity against human IGROV-ET cells after 48 hrs by SRB assay; assay type: functional; conditions: for CC50: read-out: LC50 (the source's name); in short: as §1
SK-BR-3 = assay: Cytotoxicity against human SKBR3 cells after 48 hrs by SRB assay; assay type: functional; conditions: SK-BR-3, 48 h; for CC50: read-out: LC50 (the source's name); in short: as §1
SK-MEL-28 = assay: Cytotoxicity against human SK-MEL-28 cells after 48 hrs by SRB assay; assay type: functional, cell-based; conditions: Homo sapiens, SK-MEL-28, 48 h; for CC50: read-out: LC50 (the source's name); in short: as §1
A549 = assay: Cytotoxicity against human A549 cells after 48 hrs by SRB assay; assay type: functional, cell-based; conditions: Homo sapiens, A549, 48 h; in short: as §1
K562 = assay: Cytotoxicity against human K562 cells after 48 hrs by SRB assay; assay type: functional; conditions: K562, 48 h; for CC50: read-out: LC50 (the source's name); in short: as §1
PANC-1 = assay: Cytotoxicity against human PANC1 cells after 48 hrs by SRB assay; assay type: functional; conditions: PANC-1, 48 h; for CC50: read-out: LC50 (the source's name); in short: as §1
HT-29 = assay: Cytotoxicity against human HT29 cells after 48 hrs by SRB assay; assay type: functional, cell-based; conditions: Homo sapiens, HT-29, 48 h; for CC50: read-out: LC50 (the source's name); in short: as §1
LoVo [3] = assay: Cytotoxicity against human LoVo cells after 48 hrs by SRB assay; assay type: functional; conditions: for CC50: read-out: LC50 (the source's name)
LoVo [4] = assay: Cytotoxicity against human doxorubicin resistant LoVo cells after 48 hrs by SRB assay; assay type: functional; conditions: for CC50: read-out: LC50 (the source's name); in short: as §1
HeLa = assay: Cytotoxicity against human HeLa cells after 48 hrs by SRB assay; assay type: functional; conditions: for CC50: read-out: LC50 (the source's name); in short: as §1
[5] = Cytotoxicity against human HeLa-APL cells after 48 hrs by SRB assay; assay type: functional; in short: as §1

For C/C=C1\NC(=O)[C@H](Cc2ccccc2)NC(=O)[C@@H](C(C)C)NC(=O)[C@@H]([C@H](C)CC)NC(=O)[C@H](NC(=O)[C@H](NC(=O)[C@H](CCCN)NC(=O)[C@H]2CCCN2C(=O)[C@H](NC(=O)[C@@H](NC(=O)[C@H](C)NC(=O)[C@H](NC(=O)CCCC(C)C)C(C)C)C(C)C)C(C)C)[C@H](C)CC)[C@H](C)OC(=O)[C@H](C(C)C)NC1=O, the TGI (DU-145) was 1.25 µM, the GI50 (DU-145; read-out: GI50) was 1.42 µM and the CC50 (DU-145) was 1.1 µM. For the same compound, the GI50 (LNCaP) was 1.38 µM, the TGI (LNCaP) was 1.16 µM and the CC50 (LNCaP) was 0.967 µM. For the same compound, the CC50 [1] was 0.503 µM, the GI50 [2] was 0.808 µM and the GI50 ([2]; read-out: GI50) was 1.23 µM. For the same compound, the CC50 [2] was 0.561 µM, the CC50 (SK-BR-3) was 0.371 µM and the TGI (SK-MEL-28) was 1.19 µM. The GI50 (SK-MEL-28; read-out: GI50) was 1.24 µM, the CC50 (SK-MEL-28) was 1.15 µM and the GI50 (A549) was 0.585 µM. For the same compound, the LC50 (A549) was 4.93 µM, the GI50 (A549; read-out: GI50) was 0.641 µM and the GI50 (K562) was 0.822 µM. It also gave a TGI (K562) of 1.61 µM, a CC50 (K562) of 1.97 µM and a GI50 (PANC-1) of 1.16 µM. The TGI (PANC-1) was 1.42 µM, the CC50 (PANC-1) was 1.81 µM and the CC50 (HT-29) was 0.437 µM. For the same compound, the GI50 (LoVo [3]) was 2.05 µM, the TGI (LoVo [3]) was 2.07 µM and the CC50 (LoVo [3]) was 0.338 µM. For the same compound, the GI50 (LoVo [4]) was 1.08 µM, the TGI (LoVo [4]) was 1.19 µM and the CC50 (LoVo [4]) was 0.306 µM. For the same compound, the GI50 (HeLa) was 1.27 µM, the TGI (HeLa) was 1.12 µM and the CC50 (HeLa) was 0.998 µM. The GI50 [5] was 1.28 µM, the LC50 (concentration giving 50% net cell kill) [5] was 0.873 µM and the TGI [5] was 1.06 µM.
C/C=C1\NC(=O)[C@H](Cc2ccccc2)NC(=O)[C@@H](C(C)C)NC(=O)[C@@H]([C@H](C)CC)NC(=O)[C@H](NC(=O)[C@H](NC(=O)[C@H](CCCN)NC(=O)[C@H]2CCCN2C(=O)[C@H](NC(=O)[C@@H](NC(=O)[C@@H](NC(=O)[C@H](NC(=O)CCCCCCCCCC)C(C)C)[C@@H](C)O)C(C)C)C(C)C)[C@H](C)CC)[C@H](C)OC(=O)[C@H](C(C)C)NC1=O showed a GI50 (DU-145) of 0.188 µM, a GI50 (DU-145; read-out: GI50) of 0.183 µM and a CC50 (DU-145) of 0.26 µM. It also gave a GI50 (LNCaP) of 0.423 µM, a TGI (LNCaP) of 0.586 µM and a CC50 (LNCaP) of 0.72 µM. The GI50 [1] was 0.146 µM, the GI50 ([1]; read-out: GI50) was 0.218 µM and the CC50 [1] was 0.196 µM. For the same compound, the GI50 [2] was 0.218 µM, the GI50 ([2]; read-out: GI50) was 0.166 µM and the CC50 [2] was 0.318 µM. For the same compound, the GI50 (SK-BR-3) was 0.0699 µM, the GI50 (SK-BR-3; read-out: GI50) was 0.0614 µM and the CC50 (SK-BR-3) was 0.0736 µM. The GI50 (SK-MEL-28) was 0.251 µM, the GI50 (SK-MEL-28; read-out: GI50) was 0.193 µM and the CC50 (SK-MEL-28) was 0.561 µM. For the same compound, the GI50 (A549) was 0.186 µM, the LC50 (A549) was 0.456 µM and the GI50 (A549; read-out: GI50) was 0.16 µM. For the same compound, the CC50 (K562) was 1.17 µM, the GI50 (PANC-1) was 1.63 µM and the TGI (PANC-1) was 1.54 µM. For the same compound, the CC50 (PANC-1) was 1.44 µM, the GI50 (HT-29) was 0.371 µM and the TGI (HT-29) was 0.354 µM. The CC50 (HT-29) was 0.201 µM, the GI50 (LoVo [3]) was 0.287 µM and the TGI (LoVo [3]) was 0.319 µM. For the same compound, the CC50 (LoVo [3]) was 0.352 µM, the GI50 (LoVo [4]) was 0.0962 µM and the TGI (LoVo [4]) was 0.189 µM. It also gave a CC50 (LoVo [4]) of 0.265 µM, a GI50 (HeLa) of 0.139 µM and a TGI (HeLa) of 0.129 µM. It also gave a CC50 (HeLa) of 0.12 µM, a GI50 [5] of 0.237 µM and an LC50 (concentration giving 50% net cell kill) [5] of 0.76 µM. For the same compound, the TGI [5] was 0.399 µM.
Work on C/C=C1\NC(=O)[C@H](Cc2ccccc2)NC(=O)[C@@H](C(C)C)NC(=O)[C@@H]([C@H](C)CC)NC(=O)[C@H](NC(=O)[C@H](NC(=O)[C@H](CCCN)NC(=O)[C@H]2CCCN2C(=O)[C@H](NC(=O)[C@@H](NC(=O)[C@@H](NC(=O)[C@@H](CCCN)NC(=O)CCCC(C)C)[C@@H](C)O)C(C)C)C(C)C)[C@H](C)CC)[C@H](C)OC(=O)[C@H](C(C)C)NC1=O yielded a TGI (DU-145) of 1.27 µM, a GI50 (DU-145; read-out: GI50) of 1.16 µM and a CC50 (DU-145) of 1.17 µM. For the same compound, the GI50 (LNCaP) was 0.853 µM, the TGI (LNCaP) was 1.17 µM and the CC50 (LNCaP) was 0.95 µM. It also gave a GI50 [1] of 0.63 µM, a GI50 ([1]; read-out: GI50) of 1.13 µM and a CC50 [1] of 0.382 µM. For the same compound, the GI50 [2] was 0.806 µM, the GI50 ([2]; read-out: GI50) was 0.103 µM and the CC50 [2] was 0.559 µM. It also gave a TGI (SK-BR-3) of 1.77 µM, a GI50 (SK-BR-3; read-out: GI50) of 1.72 µM and a CC50 (SK-BR-3) of 0.907 µM. The TGI (SK-MEL-28) was 1.15 µM, the GI50 (SK-MEL-28; read-out: GI50) was 1.14 µM and the CC50 (SK-MEL-28) was 1.16 µM. The GI50 (A549) was 0.888 µM, the LC50 (A549) was 3.84 µM and the GI50 (A549; read-out: GI50) was 0.747 µM. The GI50 (K562) was 0.877 µM, the TGI (K562) was 1.12 µM and the CC50 (K562) was 1.91 µM. It also gave a GI50 (PANC-1) of 1.42 µM, a TGI (PANC-1) of 1.24 µM and a CC50 (PANC-1) of 1.76 µM. The CC50 (HT-29) was 4.27 µM, the CC50 (LoVo [3]) was 0.33 µM and the CC50 (LoVo [4]) was 0.296 µM. For the same compound, the GI50 (HeLa) was 1.37 µM, the TGI (HeLa) was 1.4 µM and the CC50 (HeLa) was 1.03 µM. For the same compound, the GI50 [5] was 1.1 µM, the LC50 (concentration giving 50% net cell kill) [5] was 0.965 µM and the TGI [5] was 1.07 µM.
